Consider four molecules from ChEMBL document CHEMBL4118255, “Synthesis and antibacterial evaluation of novel 11-O-aralkylcarbamoyl-3-O-descladinosylclarithromycin derivatives” (2018).

One may read the MIC as the least concentration at which growth counts as inhibited.

In brackets after ≈: the same amount, converted by molar mass.

Assay type in all cases: functional
In assay [1] the test system is Staphylococcus aureus. The assay is described as follows: Antibacterial activity against erythromycin-susceptible Staphylococcus aureus ATCC 25923 after 24 hrs by […]. Conditions: ATCC 25923, 24 h.
For another assay, the system named is Escherichia coli. The experiment in a line: Antibacterial activity against penicillin-susceptible Escherichia coli ATCC 25922 incubated for 24 hrs by […]. Conditions: ATCC 25922, 24 h.
For assay [2], the system named is Streptococcus pyogenes. The experiment in a line: Antibacterial activity against erythromycin-susceptible Streptococcus pyogenes after 24 hrs […].
The subject of a further assay is Pseudomonas aeruginosa. The experiment in a line: Antibacterial activity against penicillin-susceptible Pseudomonas aeruginosa ATCC 27853 incubated for 24 hrs by […]. The conditions noted are these: ATCC 27853, 24 h.
For a further assay, the system named is Bacillus subtilis. The experiment in a line: Antibacterial activity against erythromycin-susceptible Bacillus subtilis ATCC 9372 after 24 hrs by tube-dilution method. The conditions noted are these: ATCC 9372, 24 h. The method, boiled down: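 MIC by standard NCCLS broth microdilution. Reference macrolides clarithromycin and azithromycin run alongside.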

Assay [3] concerns Staphylococcus aureus. The assay is described as follows: Antibacterial activity against methicillin-resistant Staphylococcus aureus ATCC 43300 after 24 hrs by tube-dilution method. Conditions: ATCC 43300, 24 h. An outline of the steps:
(§1)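 MIC determined by the NCCLS-recommended standard broth microdilution method against erythromycin-resistant S. pneumoniae strains (A22072 mef, B1 erm, AB11 erm plus mef) and methicillin-resistant S. aureus ATCC43300.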

Assay [4] has as its system Streptococcus pneumoniae. The assay is described as follows: Antibacterial activity against erythromycin-resistant Streptococcus pneumoniae B1 harboring ermB gene after 24 hrs by tube-dilution method. The conditions noted are these: B1, 24 h. An outline of the steps:
as §1

The subject of assay [5] is Streptococcus pneumoniae. The assay is described as follows: Antibacterial activity against erythromycin-resistant Streptococcus pneumoniae A22072 harboring mefA gene after 24 hrs by […]. The conditions noted are these: A22072, 24 h.
Assay [6] relates to Streptococcus pneumoniae. The assay is described as follows: Antibacterial activity against erythromycin-resistant Streptococcus pneumoniae AB11 harboring ermB and mefA genes after 24 hrs by tube-dilution method. Conditions: AB11, 24 h. An outline of the steps: as §1
In assay [7] the test system is Streptococcus pyogenes. The experiment in a line: Antibacterial activity against erythromycin-resistant Streptococcus pyogenes R1 after 24 hrs by tube-dilution method. Conditions: R1, 24 h.
Assay [8] concerns Staphylococcus aureus. The experiment in a line: Potency index, ratio of azithromycin MIC to compound MIC for methicillin-resistant Staphylococcus aureus ATCC 43300.
Assay [9] deals with Staphylococcus aureus. The experiment in a line: Potency index, ratio of clarithromycin MIC to compound MIC for methicillin-resistant Staphylococcus aureus ATCC 43300.
The test system of assay [10] is Streptococcus pneumoniae. The experiment in a line: Potency index, ratio of azithromycin MIC to compound MIC for erythromycin-resistant Streptococcus pneumoniae A22072 harboring mefA gene.
Assay [11] concerns Streptococcus pneumoniae. The experiment in a line: Potency index, ratio of clarithromycin MIC to compound MIC for erythromycin-resistant Streptococcus pneumoniae A22072 harboring mefA gene.
Assay [12] concerns Streptococcus pneumoniae. The assay is described as follows: Potency index, ratio of azithromycin MIC to compound MIC for erythromycin-resistant Streptococcus pneumoniae B1 harboring ermB gene.
Assay [13] deals with Streptococcus pneumoniae. The experiment in a line: Potency index, ratio of clarithromycin MIC to compound MIC for erythromycin-resistant Streptococcus pneumoniae B1 harboring ermB gene.
In assay [14] the test system is Streptococcus pneumoniae. The experiment in a line: Potency index, ratio of azithromycin MIC to compound MIC for erythromycin-resistant Streptococcus pneumoniae AB11 harboring ermB and mefA gene.
Assay [15] has as its system Streptococcus pneumoniae. The experiment in a line: Potency index, ratio of clarithromycin MIC to compound MIC for erythromycin-resistant Streptococcus pneumoniae AB11 harboring ermB and mefA gene.
Assay [16] deals with Streptococcus pyogenes. The assay is described as follows: Potency index, ratio of azithromycin MIC to compound MIC for erythromycin-resistant Streptococcus pyogenes R1.
For assay [17], the system named is Streptococcus pyogenes. The assay is described as follows: Potency index, ratio of clarithromycin MIC to compound MIC for erythromycin-resistant Streptococcus pyogenes R1.

In the case of `CC[C@H]1OC(=O)[C@H](C)[C@@H](OC(=O)Cc2cccnc2)[C@H](C)[C@@H](O[C@@H]2O[C@H](C)C[C@H](N(C)C)[C@H]2O)[C@](C)(OC)C[C@@H](C)C(=O)[C@H](C)[C@@H](OC(=O)NCCNC(=O)c2ccc([N+](=O)[O-])cc2N)[C@]1(C)O`, the MIC against Staphylococcus aureus [1] stood at 1 µg/mL (≈ 1.04 µM); in the assay on Escherichia coli, 64 µg/mL (≈ 66.7 µM); with Streptococcus pyogenes [2], 0.03 µg/mL (≈ 0.0313 µM); against Pseudomonas aeruginosa it was 64 µg/mL (≈ 66.7 µM); in the assay on Bacillus subtilis, 1 µg/mL (≈ 1.04 µM); in the assay on Staphylococcus aureus [3], 64 µg/mL (≈ 66.7 µM). Besides, the MIC stood at 16 µg/mL (≈ 16.7 µM) in the assay with Streptococcus pneumoniae [4], 0.25 µg/mL (≈ 0.261 µM) against Streptococcus pneumoniae [5], 4 µg/mL (≈ 4.17 µM) against Streptococcus pneumoniae [6] and 128 µg/mL (≈ 133 µM) against Streptococcus pyogenes [7]. In addition, the Ratio in the assay on Staphylococcus aureus [8] is 4; with Staphylococcus aureus [9], 4; in the assay with Streptococcus pneumoniae [10], 16; in the assay on Streptococcus pneumoniae [11], 8; in the assay with Streptococcus pneumoniae [12] it was 8; in the assay on Streptococcus pneumoniae [13], 8. Also, the Ratio in the assay on Streptococcus pneumoniae [14] and in the assay on Streptococcus pneumoniae [15] was 32 each time.

Consider `CC[C@H]1OC(=O)[C@H](C)[C@@H](OC(=O)Cc2cccnc2)[C@H](C)[C@@H](O[C@@H]2O[C@H](C)C[C@H](N(C)C)[C@H]2O)[C@](C)(OC)C[C@@H](C)C(=O)[C@H](C)[C@@H](OC(=O)NCCNC(=O)C#Cc2cccc3ccccc23)[C@]1(C)O`, for which the minimal inhibitory concentration (MIC) in the assay with Staphylococcus aureus [1] was 4 µg/mL (≈ 4.11 µM); against Escherichia coli, more than 128 µg/mL; in the assay on Streptococcus pyogenes [2], 0.125 µg/mL (≈ 0.128 µM); against Pseudomonas aeruginosa it was more than 128 µg/mL; against Bacillus subtilis it was 2 µg/mL (≈ 2.06 µM); in the assay with Staphylococcus aureus [3], 64 µg/mL (≈ 65.8 µM). The MIC came to 32 µg/mL (≈ 32.9 µM) against Streptococcus pneumoniae [4], 1 µg/mL (≈ 1.03 µM) against Streptococcus pneumoniae [5], 16 µg/mL (≈ 16.4 µM) in the assay with Streptococcus pneumoniae [6] and 32 µg/mL (≈ 32.9 µM) against Streptococcus pyogenes [7]. Further, the Ratio in the assay with Streptococcus pyogenes [16] and in the assay with Streptococcus pyogenes [17] was 4 in each case.

For `CC[C@H]1OC(=O)[C@H](C)[C@@H](OC(=O)Cc2cccnc2)[C@H](C)[C@@H](O[C@@H]2O[C@H](C)C[C@H](N(C)C)[C@H]2O)[C@](C)(OC)C[C@@H](C)C(=O)[C@H](C)[C@@H](OC(=O)NCCNC(=O)c2cc([N+](=O)[O-])cc([N+](=O)[O-])c2)[C@]1(C)O`, the MIC with Staphylococcus aureus [1] worked out at 1 µg/mL (≈ 1.01 µM); against Escherichia coli, 64 µg/mL (≈ 64.7 µM); in the assay on Streptococcus pyogenes [2], 0.015 µg/mL (≈ 0.0152 µM); in the assay on Pseudomonas aeruginosa it was 64 µg/mL (≈ 64.7 µM); in the assay on Bacillus subtilis, 1 µg/mL (≈ 1.01 µM); with Staphylococcus aureus [3] it was 64 µg/mL (≈ 64.7 µM). The minimal inhibitory concentration (MIC) in the assay with Streptococcus pneumoniae [4] was determined as 32 µg/mL (≈ 32.4 µM); against Streptococcus pneumoniae [5] it was 0.5 µg/mL (≈ 0.506 µM); in the assay with Streptococcus pneumoniae [6] it was 4 µg/mL (≈ 4.04 µM); against Streptococcus pyogenes [7] it was 128 µg/mL (≈ 129 µM). Moreover, the Ratio turned out to be 8 in the assay on Streptococcus pneumoniae [10], 4 with Streptococcus pneumoniae [11], 32 with Streptococcus pneumoniae [14] and 32 in the assay on Streptococcus pneumoniae [15].

Turning to `CC[C@H]1OC(=O)[C@H](C)[C@@H](OC(=O)Cc2cccnc2)[C@H](C)[C@@H](O[C@@H]2O[C@H](C)C[C@H](N(C)C)[C@H]2O)[C@](C)(OC)C[C@@H](C)C(=O)[C@H](C)[C@@H](OC(=O)NCCNC(=O)c2ccc(C3CCCCC3)cc2)[C@]1(C)O`, the MIC against Staphylococcus aureus [1] came to 2 µg/mL (≈ 2.04 µM); in the assay on Escherichia coli, 128 µg/mL (≈ 130 µM); in the assay on Streptococcus pyogenes [2], 0.5 µg/mL (≈ 0.51 µM); in the assay on Pseudomonas aeruginosa, 128 µg/mL (≈ 130 µM); against Bacillus subtilis, 4 µg/mL (≈ 4.08 µM); with Staphylococcus aureus [3], 32 µg/mL (≈ 32.6 µM). Besides, the minimum inhibitory concentration (MIC) in the assay on Streptococcus pneumoniae [4] was 64 µg/mL (≈ 65.2 µM); in the assay with Streptococcus pneumoniae [5], 1 µg/mL (≈ 1.02 µM); against Streptococcus pneumoniae [6], 32 µg/mL (≈ 32.6 µM); in the assay with Streptococcus pyogenes [7], 32 µg/mL (≈ 32.6 µM). Also, the Ratio in the assay on Streptococcus pyogenes [16] and with Streptococcus pyogenes [17] was 4 each time.
